Reference: the EternaBench riboswitch data

Legend:
MS2 coat protein [1] = test: apparent Kd, MS2 coat protein; higher = weaker binding; RNA-MaP array; theophylline 2 mM where present
How it was run: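 Designs on Illumina sequencing-chip clusters, transcribed by stalled E. coli RNA polymerase, were exposed to SNAP-549-labelled MS2 coat protein in doubling steps from 0.7 or 1.5 nM up to 3 µM, without and then with constant ligand. The buffer held 100 mM Tris-HCl pH 7.5, 80 mM KCl, 4 mM MgCl2, BSA, DTT, yeast tRNA and Tween-20. Apparent Kd values are medians of filtered per-cluster binding-curve fits to green signal normalised to red-channel RNA signal and control-cluster median Fmax.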

MS2 coat protein [2] = test: apparent Kd, MS2 coat protein; higher = weaker binding; RNA-MaP array
How it was run: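 Designs measured on fewer than 10 clusters were excluded from the data. The rest were RNAs transcribed from sequenced DNA templates on an Illumina sequencing chip and incubated at room temperature, with or without input ligand, with fluorescently labeled MS2 coat protein at 1.5 nM to 3 μM for 0.8–1.5 h at the lowest to 10–20 min at the highest concentrations. Apparent Kd is the median of the per-cluster binding-curve fits.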

[3] = designed as: ON switch for theophylline, no ligand
[4] = ligand present: theophylline, designed as: ON switch for theophylline
[5] = designed as: OFF switch for theophylline, no ligand
[6] = ligand present: theophylline, designed as: OFF switch for theophylline
[7] = designed as: OFF switch for flavin mononucleotide, no ligand
[8] = ligand present: flavin mononucleotide, designed as: OFF switch for flavin mononucleotide
[9] = designed as: ON switch for flavin mononucleotide, no ligand
[10] = ligand present: flavin mononucleotide, designed as: ON switch for flavin mononucleotide

AUCGUACCUAGUGAUACCAGCAAGUGAUCAUAACAUGAGGAUCACCCAUGUAAUCAGUGAUGCCCUUGGCAGCAUAAUCGUUACA
apparent Kd (MS2 coat protein [1]; [3]): 193 nM
apparent Kd (MS2 coat protein [1]; [4]): 155 nM

AUCGUACCUGAUGAUACCAGCAAUUGCUCGUAACAUGAGGAUCACCCAUGUGACCAGUGAUGCCCUUGGCAGCAUGGUCGGUGCA
apparent Kd (MS2 coat protein [1]; [3]): 172 nM
apparent Kd (MS2 coat protein [1]; [4]): 38.5 nM

AUCGUACCUGAUGAUACCAGCAAUUGCUCGUGACAUGAGGAUCACCCAUGUGACCAGUGAUGCCCUUGGCAGCAUGGUCGGUGCA
apparent Kd (MS2 coat protein [1]; [3]): 97.1 nM
apparent Kd (MS2 coat protein [1]; [4]): 13.3 nM

AUUAUCAUGGUCAUAUAUAUAUCUUCAGAUACCAGACUAUAUUAAGUCCCUUGGCAGCUGUUACAUGAGGAUCACCCAUGUUAUA
apparent Kd (MS2 coat protein [1]; [5]): 172 nM
apparent Kd (MS2 coat protein [1]; [6]): 43.5 nM

AUUUAUGGUCGUGAUACCAGACAUACAUGAGGAUCACCCAUGUGAAAUAACAUAAUUUAGGUCCCUUGGCAGCACUUUUUAAUUA
apparent Kd (MS2 coat protein [1]; [3]): 53.8 nM
apparent Kd (MS2 coat protein [1]; [4]): 38.3 nM

CAUGAAGUAACUGAUACCAGUGUACACAUGAGGAUCACCCAUGUGUUGGGUUUUGUUGUACACCCUUGGCAGCAGAAUCUUUAUG
apparent Kd (MS2 coat protein [1]; [5]): 56.6 nM
apparent Kd (MS2 coat protein [1]; [6]): 100 nM

CAUGAAGUAACUGAUACCAGUGUACUGACAUGAGGAUCACCCAUGUUGGGUUUUGUUGUACACCCUUGGCAGCAGAAUCUUUAUG
apparent Kd (MS2 coat protein [1]; [5]): 69.1 nM
apparent Kd (MS2 coat protein [1]; [6]): 110 nM

GCCCUUGGCAGCGAUACCAGCCAAAAUUAAAAUAAACCUCUACAUGAGGAUCACCCAUGUGGCCCUUGGCAGCGAUACCAGCAAA
apparent Kd (MS2 coat protein [1]; [5]): 49.7 nM
apparent Kd (MS2 coat protein [1]; [6]): 76.4 nM

UAAAACAUGAGGAUCACCCAUGUAAAUGAUACCAGAGUGAUGAUCCUCCCUUGGCAGCAUAACGCUGAUUGGAAACAAUCAGCGA
apparent Kd (MS2 coat protein [1]; [3]): 130 nM
apparent Kd (MS2 coat protein [1]; [4]): 243 nM

UAAACACAUGAGGAUCACCCAUGUCAUGAUACCAGUCAACAUGAGGACCCUUGGCAGCAUAAAAUGGGUAACAUGAGGAUCACCC
apparent Kd (MS2 coat protein [1]; [5]): 38.4 nM
apparent Kd (MS2 coat protein [1]; [6]): 112 nM

UAUAAAAUAACAGAUACCAGCGUGUUAUAAAACAUGAGGAUCACCCAUGUAGUGAUCAAGCGCCCUUGGCAGCUGGUAUUUUAUG
apparent Kd (MS2 coat protein [1]; [3]): 79.3 nM
apparent Kd (MS2 coat protein [1]; [4]): 133 nM

UCACAUGAGGAUCACCCAUGUACAGGCGAUACCAGCCGUACAUUGGGCCCUUGGCAGCGCACCGAGACCUUUAUAAGCACCUCGG
apparent Kd (MS2 coat protein [1]; [3]): 29.5 nM
apparent Kd (MS2 coat protein [1]; [4]): 192 nM

UCGUGUAUAACGGAUACCAGUGAGAAGGAUACAUGAGGAUCACCCAUGUGAGUUGAUCCACACCCUUGGCAGCUGUAUAUAUCUA
apparent Kd (MS2 coat protein [1]; [3]): 194 nM
apparent Kd (MS2 coat protein [1]; [4]): 1100 nM

UGACAUUGCUCAGAUACCAGACAUGAGGAUCACCCAUGUACCAAGGUAAGAAAAUAACAUGUCCCUUGGCAGCUGAGCAAUGUCU
apparent Kd (MS2 coat protein [1]; [5]): 16.2 nM
apparent Kd (MS2 coat protein [1]; [6]): 240 nM

UGGUAGUUGGAGAAGGGAUCGUCGGAACCCAGAUCAGGAUAUCCGACUACAUGAGGAUCACCCAUGUCCUAUCAGUACAAGUAC
apparent Kd (MS2 coat protein [2]; [7]): 20.2 nM
apparent Kd (MS2 coat protein [2]; [8]): 41 nM

UUAGAAUACUAAGGAUAUGAUUAUGGCGCACCGCUGUCCGGUGUACAUGAGGAUCACCCAUGUAAUCAGAAGGUAGACUUGUCC
apparent Kd (MS2 coat protein [2]; [9]): 9.94 nM
apparent Kd (MS2 coat protein [2]; [10]): 8.91 nM

UUAGGUGCAGGAUAUACAAGACUUAGUAGGAUACCAGACCUACAUGAGGAUCACCCAUGUAGAAGGGCAAUGCA
apparent Kd (MS2 coat protein [2]; [7]): 20.6 nM
apparent Kd (MS2 coat protein [2]; [8]): 16.9 nM

UUCACAAGAAUUUACAUGAGGAUCACCCAUGUCCUUGCAAAGGAGGAUAUUGAGUACAAGACCUACAAGAAGGCCAGAGACAAG
apparent Kd (MS2 coat protein [2]; [9]): 46.4 nM
apparent Kd (MS2 coat protein [2]; [10]): 15.5 nM

UUCGACCACGAGAAGGUGACGAAGGCCGAUUGUCAAGGAUAUCGACACAUGAGGAUCACCCAUGUCAGAGCGGGACUAACUAAA
apparent Kd (MS2 coat protein [2]; [9]): 22.6 nM
apparent Kd (MS2 coat protein [2]; [10]): 12.8 nM

UUCUCACAUGAGGAUCACCCAUGUCUAAGGAGUACAGGAUAUGUGCCGUGAUUUUCGAGUACAGAAGGGUACAAUU
apparent Kd (MS2 coat protein [2]; [9]): 273 nM
apparent Kd (MS2 coat protein [2]; [10]): 33.6 nM

UUCUGGCCGCAGAAGGAGGAUCUGGUUGAAAUCCUAGGAUAUGCAUCUAACCACUGGUCCACAUGAGGAUCACCCAUGUCAGAC
apparent Kd (MS2 coat protein [2]; [7]): 16.3 nM
apparent Kd (MS2 coat protein [2]; [8]): 12.4 nM

UUCUUGUCAGGAUAUGGCCCAGAGUCUAAGGCACCGAACGGCCAGAAGGGACAUGAGGAUCACCCAUGUAUCCU
apparent Kd (MS2 coat protein [2]; [7]): 16.3 nM
apparent Kd (MS2 coat protein [2]; [8]): 82.8 nM

UUGAUAGCAGGAUAUACCAGUCAUGUCUCGCAAUUUACCCGACAUGAGGAUCACCCAUGUAGAAGGGCUGUUUA
apparent Kd (MS2 coat protein [2]; [7]): 15.3 nM
apparent Kd (MS2 coat protein [2]; [8]): 14.5 nM

UUGUUUAGGAUAGGAUAUAGGUCUAAAAGUGAGUCGGACAUGAGGAUCACCCAUGUGGGUGCGAUCUAGAAGGAUCCGCCGCGG
apparent Kd (MS2 coat protein [2]; [7]): 754 nM
apparent Kd (MS2 coat protein [2]; [8]): 269 nM

UUUCGUAACCAACAUGAGGAUCACCCAUGUAGAAAGUUCCUAAGAAGGACAUAACCCAAUAGCAUGUAGGAUAUAAGUAAUCAC
apparent Kd (MS2 coat protein [2]; [9]): 12.1 nM
apparent Kd (MS2 coat protein [2]; [10]): 10.8 nM

UUUGAAAAGCAGAAGGUUCAUAACAUGAGGAUCACCCAUGUGACAUUAAUGAUCCGGUUUUUACGAAAGGAUAUGCUUCUCCUA
apparent Kd (MS2 coat protein [2]; [7]): 8.33 nM
apparent Kd (MS2 coat protein [2]; [8]): 32.6 nM
